# Experimental data: PMC3887510 (Journal of the American Chemical Society, 2013)
# “Also recorded” adds a separate entry of the source.
# Experiments:
# [1] = tested on: chimeric AgrC-III-IV receptor; test: AgrC-III agonism assay; assay type: cell-based, Staphylococcus aureus; conditions: S. aureus RN9532 reporter strain
# In short: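 Uses an agr-null group-I strain carrying a P3-blaZ reporter plasmid. The chimeric receptor joins the group-III AgrC N-terminal sensor domain to the group-IV AgrC C-terminal histidine kinase domain, followed by the agrA coding sequence. Test peptides were serially diluted from stock to give dose-response data. β-lactamase activity was the read-out (modified literature assay), and EC50 was calculated from the curves.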
# AgrC-III [2] = target: T1, AgrC-III (Staphylococcus aureus, UniProt O33590); conditions: read-out: AgrC-III antagonism IC50 value (CI); S. aureus AH1747 group-III P3-gfp reporter; CI = 95% confidence interval; cited from earlier work
# [3] = tested on: constitutively active AgrC-I receptor mutant; conditions: cited from earlier work
# AgrC-III [4] = target: T1, AgrC-III; test: AgrC-III antagonism assay; assay type: cell-based; conditions: ratio of IC50 values vs AIP-III D4A
# AgrC-III [5] = target: T1, AgrC-III; conditions: cited from earlier work
Substance,AgrC-III agonistic activity in words [1],IC50 (AgrC-III [2]),mode of action on constitutively active AgrC-I receptor mutant [3],AgrC-III agonism EC50 value relative to AIP-III ([1]; Figure S-2),fold weaker / reduced AgrC-III inhibitory activity relative to AIP-III D4A (AgrC-III [4]),fold less active as AgrC-III inhibitor relative to AIP-I D5A (AgrC-III [5])
G-V-N-A-(C-S-S-L-F) [AIP-II],inactivity,0.532 nM,inverse agonist,,,
Y-S-T-(C-Y-F-I-M) [AIP-IV],inactivity,0.46 nM,neutral antagonists,,,
I-N-(C-D-F-L-dL) [AIP-III D-L7],agonistic activity; also recorded: able to activate AgrC-III (with analogous activity as AIP-III,,,comparable to AIP-III,,
Y-S-T-(C-D-F-I-M) [AIP-I],inactivity,0.522 nM,,,10 fold,10 fold
I-N-(C-A-F-L-L) [AIP-III D4A],,0.0506 nM,,,,
I-N-(C-D-F-L-L) [AIP-III],,,neutral antagonists,,,
